Laboratory results reported in BindingDB's records for doi:10.1021/acs.jmedchem.5b01146 (University of California Irvine, 2016).

Target: Cytochrome P450 3A4 (Homo sapiens, UniProt P08684)
Experiment: Binding affinity to C-terminal four-histidine tagged human CYP3A4delta3 to 24 residues expressed in Escherichia coli assessed as spectral dissociation constant by spectrophotometric method
Outline: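 Purified recombinant CYP3A4 titrated in 50 mM phosphate pH 7.4 with 20% glycerol and 1 mM DTT, adding small aliquots of compound in DMSO (final solvent <2%). Absorbance spectra recorded on a spectrophotometer. Ks obtained by one- or two-site saturation fitting of absorbance change versus ligand concentration.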

Cytochrome P450 3A4, sequence (P08684 whole entry, the tested form may be a part): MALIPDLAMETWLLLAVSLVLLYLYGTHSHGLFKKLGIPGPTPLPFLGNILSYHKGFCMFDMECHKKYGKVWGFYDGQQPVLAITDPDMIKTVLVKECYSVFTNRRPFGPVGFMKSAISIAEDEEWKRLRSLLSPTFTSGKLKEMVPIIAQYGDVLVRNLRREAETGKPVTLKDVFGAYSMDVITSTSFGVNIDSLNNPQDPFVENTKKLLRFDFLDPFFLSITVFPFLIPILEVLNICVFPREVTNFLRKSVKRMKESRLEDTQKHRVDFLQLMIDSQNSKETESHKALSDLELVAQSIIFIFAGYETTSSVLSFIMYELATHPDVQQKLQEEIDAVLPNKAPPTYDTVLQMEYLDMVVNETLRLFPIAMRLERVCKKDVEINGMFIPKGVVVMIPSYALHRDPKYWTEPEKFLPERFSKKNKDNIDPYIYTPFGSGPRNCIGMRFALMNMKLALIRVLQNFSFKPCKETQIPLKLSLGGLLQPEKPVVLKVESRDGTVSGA

Row | SMILES | Kd
1 | c1ccncc1 [CHEBI:16227] | 4500 µM
2 | CC(C)(C)OC(=O)NCCCCCC(=O)NCc1cccnc1 | 105 µM
